Screening data (PubChem)
AHR activator – human AHR activation; P35869; AHR-responsive luciferase reporter cells, luminescence; activation, % at 5 µM; 2.5% of 320,000 active; AID 2796; in the data active means activation above about 47%
thrombin 1536 – inhibitors of human thrombin; inhibition, % at 5 µM; AID 1046; 0.26% of 220,000 active; P00734; alpha-thrombin, Boc-VPR-AMC fluorogenic substrate cleavage;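 active means inhibition at or above 40%; inactive means inhibition below 40%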
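Material: human alpha-thrombin protein. Incubation: reaction at ambient temperature. Technique: fluorescence of released AMC, ex 355 nm, em 460 nm. Control set: no-compound enzyme wells and no-enzyme blanks. Also added: Boc-VPR-AMC substrate, 15 µM final. Buffer or medium: pH 7.5 Tris (50 mM) with NaCl 150 mM, Tween 20 0.05%.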
hK5 inh – blocks human kallikrein 5 protease activity; inhibition, % at 5 µM; recombinant hK5, fluorogenic AMC substrate cleavage; Q9Y337; 0.59% of 210,000 active;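 active means inhibition of 40% or more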
FXIa inh – inhibitors of human coagulation factor XIa | P03951 | purified FXIa, Boc-Glu-Ala-Arg-AMC fluorogenic substrate | inhibition, % at 5 µM | 0.14% of 220,000 active | AID 798;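 active means inhibition of at least 40%; inactive means inhibition below 40%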;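 further: fluorescence of freed AMC excited at 355 nm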
Target sequence (P03951 19-387 limits assumed): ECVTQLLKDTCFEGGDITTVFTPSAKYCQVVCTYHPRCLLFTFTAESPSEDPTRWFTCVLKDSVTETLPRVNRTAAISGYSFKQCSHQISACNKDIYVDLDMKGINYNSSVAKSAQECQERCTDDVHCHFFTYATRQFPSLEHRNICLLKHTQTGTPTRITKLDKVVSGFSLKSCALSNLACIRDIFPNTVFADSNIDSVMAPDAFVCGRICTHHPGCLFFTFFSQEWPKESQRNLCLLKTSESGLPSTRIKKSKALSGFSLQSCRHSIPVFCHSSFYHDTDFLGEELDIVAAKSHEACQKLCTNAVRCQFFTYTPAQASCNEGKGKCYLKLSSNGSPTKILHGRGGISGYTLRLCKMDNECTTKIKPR
Target sequence (P03951 388-625 limits assumed): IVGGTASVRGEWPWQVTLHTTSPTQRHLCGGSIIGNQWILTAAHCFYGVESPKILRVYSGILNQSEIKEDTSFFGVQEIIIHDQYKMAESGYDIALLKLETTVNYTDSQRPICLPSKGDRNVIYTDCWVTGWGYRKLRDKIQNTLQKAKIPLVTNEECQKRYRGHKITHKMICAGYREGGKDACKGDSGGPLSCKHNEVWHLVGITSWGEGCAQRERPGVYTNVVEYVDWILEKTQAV
STAT3 act – STAT3 signaling activation. U3A cells, IL-6 STAT3-luciferase reporter, luminescence; 100% = signal with IL-6 EC80 alone. activation (% of control), % at 5.6 µM. 0.91% of 190,000 active. AID 871;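 active means activation above the screen-wide mean of compound activation plus 3 SD, cut at about 130% in these data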
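Test system: Human STAT1-deficient U3A cells with stable STAT3-luciferase reporter | Also added: Interleukin-6, 33 ng/mL | Timing: Compound pre-incubation 1 h before IL-6, then 6 h stimulation at 37 °C | Technique: Luciferase reporter luminescence | Read-out: Percent of IL-6-only median luminescence | Benchmarks: IL-6-only wells as 100% reference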
FXIIa inh 1536 – factor XIIa (human) inhibition; P00748; purified FXIIa, Boc-QGR-AMC fluorogenic substrate, 2 h; inhibition, % at 5 µM; 0.3% of 220,000 active; AID 800; in the data active means inhibition above about 40%
Numbers stand for hits; – = inactive; · = no result shown. Shown are actives, neighbours in structure and some others; about 3.5% of the full set was active somewhere.

SMILES	AHR activator	thrombin 1536	hK5 inh	FXIa inh	STAT3 act	FXIIa inh 1536
CCOC(=O)CNC(=O)C1CCC(CNS(=O)(=O)c2cccc3nsnc23)CC1 (stereo unspecified)	–	·	·	·	·	·
N#Cc1c(-c2ccc(Cl)cc2)ccn2nc(C3CCCCC3)nc12	–	–	–	–	–	–
O=C1CCC(c2ccc(-n3ccnc3)cc2)=NN1	67	·	·	·	·	·
COc1ccc(NC(=O)c2c[nH]c(=O)n(-c3ccc(C)c(C)c3)c2=O)cc1OC	–	–	–	–	·	–
CCc1nnc(NC(=O)c2sc3nc4c(cc3c2N)CCCCCC4)s1	49.6	–	–	–	–	–
CCOc1ccc(C(=O)Nc2ccccc2C(=O)O)cc1	–	–	–	–	–	–
CC1(C)C(=O)Nc2ccccc2N1C(=O)COC(=O)c1cc([N+](=O)[O-])ccc1N	–	–	48.3	–	–	–
CSc1ncc(Cl)c(C(=O)Nc2cccc(Cl)c2)n1	55	·	·	·	·	·
CC(=O)c1coc2c1cc(O)c1ccccc12	–	–	–	–	–	–
CC(=O)c1ccc(N2CCN(C(=O)c3cccs3)CC2)c(F)c1	–	·	·	·	·	·
O=S(=O)(Nc1ccc(-c2nc3cccnc3s2)cc1)c1ccccc1F	56	–	–	–	·	–
CCOC(=O)NC(=O)c1cn(Nc2ccccc2)c(=O)[nH]c1=O	–	–	–	–	·	–
COc1ccc(-n2nc3c(c2NC(=O)c2ccc4c(c2)OCO4)CS(=O)(=O)C3)cc1	–	·	·	·	·	·
NC(=O)COC(=O)c1ccc(Cl)c(S(=O)(=O)N2CCN(c3ccc(F)cc3)CC2)c1	–	–	45.1	–	–	–
C=CCNC(=S)NNC(=O)COc1cccc(Cl)c1	–	–	–	–	–	–
CCOc1ccc(-n2c(SCC(=O)Nc3cc(OC)c([N+](=O)[O-])cc3C)nc3ccccc32)cc1	–	–	–	–	–	–
Cc1ccc(CNc2nc(N)c([N+](=O)[O-])c(NCCO)n2)cc1	–	–	–	–	·	–
COc1ccccc1NC(=O)CC1C(=O)Nc2ccccc2N1C(=O)c1ccccc1 (stereo unspecified)	–	–	–	–	–	–
Nc1nc(OCC2CCCCC2)c2[nH]cnc2n1	56.3	·	·	·	·	·
CN(Cc1ccccc1)C(=O)c1[nH]cnc1C(=O)Nc1ccc(Cl)cc1	65.6	·	·	·	·	·
CC1CCN(S(=O)(=O)CCNC(=O)c2ccc3c(c2)OCO3)CC1	–	·	·	·	·	·
O=C(CSc1nc2ccccc2s1)N/N=C/c1ccco1	–	–	–	–	–	–
CCNC(=O)COC(=O)/C=C/c1ccccc1[N+](=O)[O-]	–	–	–	–	–	–
CCCCN1C(=O)N(c2ccccc2Cl)C(C)(O)CC1(C)C (stereo unspecified)	–	·	·	·	·	·
CC(Sc1nnc(Cc2ccccc2)n1C)C(=O)NC1CC1 (stereo unspecified)	–	·	·	·	·	·
SMILES	AHR activator	thrombin 1536	hK5 inh	FXIa inh	STAT3 act	FXIIa inh 1536
COc1cc(NC(=O)c2c(Cl)cnn2C)c(OC)cc1Cl	–	–	–	–	–	–
Cn1ccc(-c2ccccc2)n1	–	·	–	–	–	–
Oc1ccccc1CNc1cnc2ccccc2c1	48.9	–	–	–	–	–
O=C(CCC(=O)OCC(=O)c1cccc([N+](=O)[O-])c1)Nc1ccccc1Cl	–	–	–	–	–	–
CCOC(=O)C1C(C(=O)Nc2cccc(C(F)(F)F)c2)C1C(=O)NC(C)C (stereo unspecified)	–	–	53	–	–	–
CCOC(=O)[C@@H]1[C@H]2COc3cc(OC)ccc3[C@@H]2N2C(=O)N(c3cccc(F)c3)C(=O)[C@@]12C	51	·	·	·	·	·
CCOc1ncccc1C(=O)Nc1ccc(F)c(Cl)c1	61	–	–	–	–	–
CC(=O)Oc1c(-c2ccco2)oc2ccccc2c1=O	–	–	–	–	–	–
COc1ccccc1OCc1nc(C#N)c(N2CCCC2)o1	65	–	–	–	–	–
Cc1onc(-c2ccccc2)c1C(=O)NCCc1ccc(S(N)(=O)=O)cc1	76.0	–	–	–	–	–
CNc1nc(N)c([N+](=O)[O-])c(Nc2cccc(Cl)c2)n1	58	–	–	–	·	–
COc1cc(C2N=C(c3ccccc3)NO2)cc(Br)c1O (stereo unspecified)	65	–	–	–	–	–
